Source: ChEMBL document CHEMBL1151448, “Comparative antianaerobic activities of doripenem determined by MIC and time-kill analysis” (2008)
In brackets after ≈: the same amount, converted by molar mass. Activity calls are given as the source filed them. The calls are words filed in the database; no cut-off is given here.

Legend:
[1] = system: Porphyromonas gingivalis; experiment: Antimicrobial activity against Porphyromonas gingivalis isolated from intra-abdominal infection and pelvic inflammatory disease patients after 48 hrs by agar dilution method; type: functional
Method in brief: (§1)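 CLSI agar dilution on brucella blood agar supplemented with laked sheep blood, hemin and vitamin K. Inocula of about 1 × 10^5 CFU/spot were applied by Steers replicator, and plates were incubated 48 h at 35°C in an anaerobic glove box. MIC was the concentration giving marked growth reduction versus the anaerobic control plate. QC strains were included each run, and β-lactamase was detected by Cefinase disk.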

[2] = system: Parabacteroides distasonis; experiment: Antimicrobial activity against beta lactamase-positive Bacteroides distasonis isolated from intra-abdominal infection and pelvic inflammatory disease patients after 48 hrs by agar dilution method; type: functional; method in brief: as §1
[3] = system: Phocaeicola vulgatus; experiment: Antimicrobial activity against beta lactamase-positive Bacteroides vulgatus isolated from intra-abdominal infection and pelvic inflammatory disease patients after 48 hrs by agar dilution method; type: functional; method in brief: as §1
[4] = system: Prevotella intermedia; experiment: Antimicrobial activity against beta lactamase-positive Prevotella intermedia isolated from intra-abdominal infection and pelvic inflammatory disease patients after 48 hrs by agar dilution method; type: functional; method in brief: as §1
[5] = system: Clostridioides difficile; experiment: Antimicrobial activity against Clostridium difficile isolated from intra-abdominal infection and pelvic inflammatory disease patients after 48 hrs by time kill analysis; type: functional
Method in brief: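 Macrodilution in prereduced brucella broth with 5% laked horse blood cells, 5 μg/ml hemin and 1 μg/ml vitamin K1. Final inoculum 10^6 to 10^7 CFU/ml, prepared inside the anaerobe chamber. Vials incubated 48 h at 35°C in a shaking water bath. MIC read by inspecting the time-kill tubes, alongside an antibiotic-free growth control.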

[6] = system: Prevotella melaninogenica; experiment: Antimicrobial activity against beta lactamase-positive Prevotella melaninogenica isolated from intra-abdominal infection and pelvic inflammatory disease patients after 48 hrs by agar dilution method; type: functional; method in brief: as §1
[7] = system: Clostridioides difficile; experiment: Bactericidal activity against Clostridium difficile isolated from intra-abdominal infection and pelvic inflammatory disease patients assessed as bacterial killing at 2 times MIC after 48 hrs by time kill analysis; type: functional
Method in brief: (§2)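 Macrodilution time-kill in prereduced brucella broth with 5% laked horse blood, hemin 5 μg/ml and vitamin K1 1 μg/ml, at final inoculum 10^6–10^7 CFU/ml. […] Viable counts were taken at 6, 12, 24 and 48 h on plates incubated 48 h anaerobically. 99.9% kill was taken as bactericidal.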

[8] = system: Clostridium paraputrificum; experiment: Antimicrobial activity against Clostridium paraputrificum isolated from intra-abdominal infection and pelvic inflammatory disease patients after 48 hrs by agar dilution method; type: functional; method in brief: as §1
[9] = system: Bacteroides fragilis; experiment: Antimicrobial activity against beta lactamase-positive Bacteroides fragilis isolated from intra-abdominal infection and pelvic inflammatory disease patients after 48 hrs by time kill analysis; type: functional
Method in brief: (§3)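 The MIC was read by inspecting macrodilution time-kill tubes. Vials held prereduced brucella broth with 5% laked horse blood cells, hemin 5 μg/ml and vitamin K1 1 μg/ml. Final inoculum was 10^6–10^7 CFU/ml, prepared inside the anaerobe chamber. Vials were incubated 48 h at 35°C in a shaking water bath.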

[10] = system: Fusobacterium nucleatum; experiment: Antimicrobial activity against beta lactamase-positive Fusobacterium nucleatum isolated from intra-abdominal infection and pelvic inflammatory disease patients after 48 hrs by agar dilution method; type: functional; method in brief: as §1
[11] = system: Prevotella intermedia; experiment: Bactericidal activity against beta lactamase-positive Prevotella intermedia isolated from intra-abdominal infection and pelvic inflammatory disease patients assessed as bacterial killing at MIC after 24 hrs by time kill analysis; type: functional
Method in brief: (§4)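 Anaerobic macrodilution time-kill. Inoculum from brucella blood plates, prepared and diluted in prereduced brucella broth inside the anaerobe chamber. Final 10^6 to 10^7 CFU/ml in prereduced brucella broth with 5% laked horse blood cells, 5 μg/ml hemin and 1 μg/ml vitamin K1. […] Shaken at 35°C for 48 h. Viable counts taken at 6, 12, 24 and 48 h. 99.9% kill taken as bactericidal.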

[12] = system: Fusobacterium necrophorum; experiment: Antimicrobial activity against Fusobacterium necrophorum isolated from intra-abdominal infection and pelvic inflammatory disease patients after 48 hrs by agar dilution method; type: functional; method in brief: as §1
[13] = system: Finegoldia magna; experiment: Bactericidal activity against beta lactamase-positive Finegoldia magna isolated from intra-abdominal infection and pelvic inflammatory disease patients assessed as 99.9% bacterial killing at 2 times MIC after 48 hrs by time kill analysis; type: functional, organism-based; method in brief: as §2
[14] = system: Prevotella bivia; experiment: Antimicrobial activity against beta lactamase-positive Prevotella bivia isolated from intra-abdominal infection and pelvic inflammatory disease patients after 48 hrs by agar dilution method; type: functional; method in brief: as §1
[15] = system: Bacteroides fragilis; experiment: Antimicrobial activity against beta lactamase-positive Bacteroides fragilis isolated from intra-abdominal infection and pelvic inflammatory disease patients after 48 hrs by agar dilution method; type: functional; method in brief: as §1
[16] = system: Fusobacterium nucleatum; experiment: Bactericidal activity against beta lactamase-positive Fusobacterium nucleatum isolated from intra-abdominal infection and pelvic inflammatory disease patients assessed as bacterial killing at 2 times MIC after 48 hrs by time kill analysis; type: functional; method in brief: as §4
[17] = system: Finegoldia magna; experiment: Antimicrobial activity against Finegoldia magna isolated from intra-abdominal infection and pelvic inflammatory disease patients after 48 hrs by agar dilution method; type: functional; method in brief: as §1
[18] = system: Prevotella intermedia; experiment: Bactericidal activity against beta lactamase-positive Prevotella intermedia isolated from intra-abdominal infection and pelvic inflammatory disease patients assessed as bacterial killing at 2 times MIC after 48 hrs by time kill analysis; type: functional; method in brief: as §4
[19] = system: Prevotella nigrescens; experiment: Antimicrobial activity against beta lactamase-positive Prevotella nigrescens isolated from intra-abdominal infection and pelvic inflammatory disease patients after 48 hrs by agar dilution method; type: functional; method in brief: as §1
[20] = system: Paeniclostridium sordellii; experiment: Antimicrobial activity against Clostridium sordellii isolated from intra-abdominal infection and pelvic inflammatory disease patients after 48 hrs by agar dilution method; type: functional; conditions: Paraclostridium sordellii; method in brief: as §1
[21] = system: Clostridium cadaveris; experiment: Antimicrobial activity against Clostridium cadaveris isolated from intra-abdominal infection and pelvic inflammatory disease patients after 48 hrs by agar dilution method; type: functional; method in brief: as §1
[22] = system: Finegoldia magna; experiment: Bactericidal activity against beta lactamase-positive Finegoldia magna isolated from intra-abdominal infection and pelvic inflammatory disease patients assessed as bacterial killing at MIC after 24 hrs by time kill analysis; type: functional; method in brief: as §4
[23] = system: Bacteroides ovatus; experiment: Antimicrobial activity against beta lactamase-positive Bacteroides ovatus isolated from intra-abdominal infection and pelvic inflammatory disease patients after 48 hrs by agar dilution method; type: functional; method in brief: as §1
[24] = system: Fusobacterium mortiferum; experiment: Antimicrobial activity against beta lactamase-positive Fusobacterium mortiferum isolated from intra-abdominal infection and pelvic inflammatory disease patients after 48 hrs by agar dilution method; type: functional; method in brief: as §1
[25] = system: [Clostridium] innocuum; experiment: Antimicrobial activity against Clostridium innocuum isolated from intra-abdominal infection and pelvic inflammatory disease patients after 48 hrs by agar dilution method; type: functional; method in brief: as §1
[26] = system: Bacteroides thetaiotaomicron; experiment: Antimicrobial activity against beta lactamase-positive Bacteroides thetaiotaomicron isolated from intra-abdominal infection and pelvic inflammatory disease patients after 48 hrs by time kill analysis; type: functional; method in brief: as §3
[27] = system: Porphyromonas asaccharolytica; experiment: Antimicrobial activity against Porphyromonas asaccharolyticus isolated from intra-abdominal infection and pelvic inflammatory disease patients after 48 hrs by agar dilution method; type: functional; method in brief: as §1
[28] = system: Thomasclavelia ramosa; experiment: Antimicrobial activity against Clostridium ramosum isolated from intra-abdominal infection and pelvic inflammatory disease patients after 48 hrs by agar dilution method; type: functional; method in brief: as §1
[29] = system: Finegoldia magna; experiment: Bactericidal activity against beta lactamase-positive Finegoldia magna isolated from intra-abdominal infection and pelvic inflammatory disease patients assessed as bacterial killing at 2 times MIC after 48 hrs by time kill analysis; type: functional; method in brief: as §4

Work on `C[C@@H](O)[C@H]1C(=O)N2C(C(=O)O)=C(S[C@@H]3CN[C@H](CNS(N)(=O)=O)C3)[C@H](C)[C@H]12` [DORIPENEM] yielded an MIC [1] of no more than 0.016 µg/mL, an MIC50 [2] of 0.5 µg/mL (≈ 1.19 µM) and an MIC90 [2] of 1 µg/mL (≈ 2.38 µM). For the same compound, the MIC50 [3] was 0.25 µg/mL (≈ 0.595 µM), the MIC90 [3] was 1 µg/mL (≈ 2.38 µM) and the MIC50 [4] was 0.03 µg/mL (≈ 0.0713 µM). For the same compound, the MIC90 [4] was 0.125 µg/mL (≈ 0.297 µM), the MIC [5] was 1 µg/mL (≈ 2.38 µM) and the MIC50 [6] was 0.03 µg/mL (≈ 0.0713 µM). The MIC90 [6] was 0.06 µg/mL (≈ 0.143 µM), the Activity [7] was 99% and the MIC [8] was 0.25 µg/mL (≈ 0.595 µM). For the same compound, the MIC [9] was 0.25 µg/mL (≈ 0.595 µM), the MIC [10] was no more than 0.016 µg/mL and the MIC50 [10] was no more than 0.016 µg/mL. The MIC90 [10] was 0.03 µg/mL (≈ 0.0713 µM), the Activity [11] was 90% and the MIC [12] was no more than 0.016 µg/mL. The MIC50 [12] was no more than 0.016 µg/mL, the MIC90 [12] was 0.25 µg/mL (≈ 0.595 µM) and the Activity [13] was “inactive”. For the same compound, the MIC [14] was 0.06 µg/mL (≈ 0.143 µM), the MIC50 [14] was 0.06 µg/mL (≈ 0.143 µM) and the MIC90 [14] was 0.125 µg/mL (≈ 0.297 µM). The MIC50 [15] was 0.25 µg/mL (≈ 0.595 µM), the MIC90 [15] was 1 µg/mL (≈ 2.38 µM) and the Activity [16] was 99%. The MIC [17] was 0.06 µg/mL (≈ 0.143 µM), the MIC50 [17] was 0.06 µg/mL (≈ 0.143 µM) and the MIC90 [17] was 0.125 µg/mL (≈ 0.297 µM). The Activity [18] was 99%, the MIC50 [19] was 0.03 µg/mL (≈ 0.0713 µM) and the MIC90 [19] was 0.06 µg/mL (≈ 0.143 µM). For the same compound, the MIC [20] was 0.03 µg/mL (≈ 0.0713 µM), the MIC [21] was 0.03 µg/mL (≈ 0.0713 µM) and the Activity [22] was 90%. The MIC [23] was 0.25 µg/mL (≈ 0.595 µM), the MIC50 [23] was 0.25 µg/mL (≈ 0.595 µM) and the MIC90 [23] was 1 µg/mL (≈ 2.38 µM). It also gave an MIC50 [24] of 0.25 µg/mL (≈ 0.595 µM), an MIC90 [24] of 1 µg/mL (≈ 2.38 µM) and an MIC [25] of 1 µg/mL (≈ 2.38 µM). The MIC50 [25] was 1 µg/mL (≈ 2.38 µM), the MIC [26] was 0.25 µg/mL (≈ 0.595 µM) and the MIC [27] was no more than 0.016 µg/mL. It also gave an MIC [28] of 0.5 µg/mL (≈ 1.19 µM), an MIC50 [28] of 0.5 µg/mL (≈ 1.19 µM) and an Activity [29] of 99%.

Work on `C[C@@H](O)[C@H]1C(=O)N2C(C(=O)O)=C(SCCNC=N)C[C@H]12` [IMIPENEM ANHYDROUS] yielded an MIC [1] of no more than 0.016 µg/mL, an MIC50 [2] of 0.5 µg/mL (≈ 1.67 µM) and an MIC90 [2] of 1 µg/mL (≈ 3.34 µM). The MIC50 [3] was 0.5 µg/mL (≈ 1.67 µM), the MIC90 [3] was 1 µg/mL (≈ 3.34 µM) and the MIC50 [4] was 0.03 µg/mL (≈ 0.1 µM). For the same compound, the MIC90 [4] was 0.125 µg/mL (≈ 0.418 µM), the MIC [5] was 4 µg/mL (≈ 13.4 µM) and the MIC50 [6] was 0.03 µg/mL (≈ 0.1 µM). The MIC90 [6] was 0.03 µg/mL (≈ 0.1 µM), the Activity [7] was 99% and the MIC [8] was 0.5 µg/mL (≈ 1.67 µM). For the same compound, the MIC [9] was 0.06 µg/mL (≈ 0.2 µM), the MIC50 [10] was 0.03 µg/mL (≈ 0.1 µM) and the MIC90 [10] was 0.03 µg/mL (≈ 0.1 µM). For the same compound, the Activity [11] was 90%, the MIC [12] was no more than 0.016 µg/mL and the MIC50 [12] was no more than 0.016 µg/mL. The MIC90 [12] was 0.25 µg/mL (≈ 0.835 µM), the Activity [13] was “inactive” and the MIC50 [14] was 0.03 µg/mL (≈ 0.1 µM). It also gave an MIC90 [14] of 0.06 µg/mL (≈ 0.2 µM), an MIC50 [15] of 0.125 µg/mL (≈ 0.418 µM) and an MIC90 [15] of 0.25 µg/mL (≈ 0.835 µM). The Activity [16] was 99%, the MIC50 [17] was 0.06 µg/mL (≈ 0.2 µM) and the MIC90 [17] was 0.06 µg/mL (≈ 0.2 µM). For the same compound, the Activity [18] was 99%, the MIC50 [19] was 0.03 µg/mL (≈ 0.1 µM) and the MIC90 [19] was 0.03 µg/mL (≈ 0.1 µM). The MIC [20] was 0.125 µg/mL (≈ 0.418 µM), the MIC [21] was 0.125 µg/mL (≈ 0.418 µM) and the Activity [22] was 90%. For the same compound, the MIC50 [23] was 0.25 µg/mL (≈ 0.835 µM), the MIC90 [23] was 0.5 µg/mL (≈ 1.67 µM) and the MIC50 [24] was 1 µg/mL (≈ 3.34 µM). It also gave an MIC90 [24] of 1 µg/mL (≈ 3.34 µM), an MIC [25] of 1 µg/mL (≈ 3.34 µM) and an MIC50 [25] of 1 µg/mL (≈ 3.34 µM). It also gave an MIC [26] of 0.25 µg/mL (≈ 0.835 µM), an MIC [27] of no more than 0.016 µg/mL and an MIC [28] of 0.25 µg/mL (≈ 0.835 µM). It also gave an MIC50 [28] of 0.25 µg/mL (≈ 0.835 µM) and an Activity [29] of 99%.
